Data on 2 molecules can be found in PMC3187937 (Biochemistry, 2011).

Where “and” joins values, the source holds several entries; their conditions need not be identical. Equal values may be shown once. Read-outs that look alike come from different tables or passages of the source.

One assay deals with E295V mutant cyt bc1 (Rhodobacter capsulatus, UniProt D5ANZ3, E295V). Type of assay: binding.
The next assay addresses T1, wild-type cyt bc1 (Rhodobacter capsulatus, UniProt D5ANZ3).
T1 sequence (D5ANZ3 1-437): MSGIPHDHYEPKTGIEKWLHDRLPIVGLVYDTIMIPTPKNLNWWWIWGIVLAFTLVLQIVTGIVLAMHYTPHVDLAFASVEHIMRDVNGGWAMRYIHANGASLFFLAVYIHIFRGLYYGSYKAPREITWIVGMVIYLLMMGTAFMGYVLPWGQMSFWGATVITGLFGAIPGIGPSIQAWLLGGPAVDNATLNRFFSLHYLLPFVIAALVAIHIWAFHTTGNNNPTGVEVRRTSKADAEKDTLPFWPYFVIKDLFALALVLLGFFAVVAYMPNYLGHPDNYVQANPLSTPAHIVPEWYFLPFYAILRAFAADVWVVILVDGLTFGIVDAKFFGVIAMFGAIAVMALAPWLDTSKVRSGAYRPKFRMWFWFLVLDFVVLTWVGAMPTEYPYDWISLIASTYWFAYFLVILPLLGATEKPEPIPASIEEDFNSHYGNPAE
T1 sequence (D5ANZ2 1-191 partner): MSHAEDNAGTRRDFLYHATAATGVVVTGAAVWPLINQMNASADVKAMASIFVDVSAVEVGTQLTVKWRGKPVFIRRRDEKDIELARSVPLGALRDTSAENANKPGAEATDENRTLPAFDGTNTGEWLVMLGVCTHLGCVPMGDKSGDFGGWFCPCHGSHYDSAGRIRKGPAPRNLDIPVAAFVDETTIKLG
T1 sequence (D5ANZ4 22-279 partner): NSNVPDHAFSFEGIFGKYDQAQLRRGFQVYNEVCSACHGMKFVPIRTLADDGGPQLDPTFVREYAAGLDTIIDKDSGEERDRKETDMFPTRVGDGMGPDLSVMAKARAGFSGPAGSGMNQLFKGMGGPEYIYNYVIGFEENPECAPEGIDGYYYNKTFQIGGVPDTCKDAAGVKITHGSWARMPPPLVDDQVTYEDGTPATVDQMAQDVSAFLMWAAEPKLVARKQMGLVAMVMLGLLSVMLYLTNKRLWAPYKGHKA
The experiment in a line: Isothermal titration calorimetry of Zn^2+ binding, wild-type enzyme.

For assay [1], the target named is purified R. capsulatus cyt b E295V mutant cyt bc1 (Rhodobacter capsulatus, UniProt D5ANZ3, E295V). The experiment in a line: Zn^2+ inhibition kinetics of DBH2:cyt c reductase activity, E295V mutant enzyme. Format: biochemical.
A further assay has as its target chicken cyt bc1. Particulars: avian; ref [25]; cited from earlier work.
The target of assay [2] is T2, purified R. capsulatus wild-type cyt bc1 (Rhodobacter capsulatus, UniProt D5ANZ3).
T2 sequence (D5ANZ3 1-437): T1 sequence (D5ANZ3 1-437)
T2 sequence (D5ANZ2 1-191 partner): T1 sequence (D5ANZ2 1-191 partner)
T2 sequence (D5ANZ4 22-279 partner): T1 sequence (D5ANZ4 22-279 partner)
The experiment in a line: Zn^2+ inhibition kinetics of DBH2:cyt c reductase activity, wild-type enzyme. Format: biochemical. The conditions noted are these: 40 mM Tris-HCl buffer pH 7.5, single homogeneous inhibition site fit, free Zn^2+.

Assay [3] has as its target T3, hemes of R. capsulatus cyt bc1 (Rhodobacter capsulatus, UniProt D5ANZ3).
T3 sequence (D5ANZ3 1-437): T1 sequence (D5ANZ3 1-437)
T3 sequence (D5ANZ2 1-191 partner): T1 sequence (D5ANZ2 1-191 partner)
T3 sequence (D5ANZ4 22-279 partner): T1 sequence (D5ANZ4 22-279 partner)

For assay [4], the target named is bovine cyt bc1. Particulars: cited from earlier work.
In assay [5] the target is bovine cyt bc1. The conditions noted are these: cited from earlier work. The source holds these as a separate data set.
Assay [6] deals with T4, R. capsulatus wild-type cyt bc1 (Rhodobacter capsulatus, UniProt D5ANZ3).
T4 sequence (D5ANZ3 1-437): T1 sequence (D5ANZ3 1-437)
T4 sequence (D5ANZ2 1-191 partner): T1 sequence (D5ANZ2 1-191 partner)
T4 sequence (D5ANZ4 22-279 partner): T1 sequence (D5ANZ4 22-279 partner)
The experiment in a line: Michaelis-Menten kinetics of DBH2:cyt c reductase, wild-type enzyme. Type of assay: biochemical. The conditions noted are these: DBH2 as substrate. In a few lines:
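Enzyme purified by DDM solubilisation of chromatophore membranes from respiratory-grown cells, then DEAE and Sephacryl S400 chromatography. Assay: 2.3 nM enzyme with 40 μM horse heart cyt c, 2 mM KCN and 0.1 g/L DDM in 50 mM sodium phosphate pH 7.4, stirred at 20 °C. DBH₂ in DMSO was varied from 0.5 to 40 μM. Initial cyt c reduction rate read at 550 nm over 1 min. Km and Vmax came from double-reciprocal plots and Michaelis-Menten fitting.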

Assay [7] addresses R. capsulatus E295V mutant cyt bc1 (Rhodobacter capsulatus, UniProt D5ANZ3, E295V). The experiment in a line: Michaelis-Menten kinetics of DBH2:cyt c reductase, E295V mutant enzyme. Particulars: DBH2 as substrate. Format: biochemical.
[8] abbreviates: E295V, blind fit, two-site model.

Chain of R. capsulatus E295V mutant cyt bc1 (D5ANZ3 whole entry E295V, one chain of several): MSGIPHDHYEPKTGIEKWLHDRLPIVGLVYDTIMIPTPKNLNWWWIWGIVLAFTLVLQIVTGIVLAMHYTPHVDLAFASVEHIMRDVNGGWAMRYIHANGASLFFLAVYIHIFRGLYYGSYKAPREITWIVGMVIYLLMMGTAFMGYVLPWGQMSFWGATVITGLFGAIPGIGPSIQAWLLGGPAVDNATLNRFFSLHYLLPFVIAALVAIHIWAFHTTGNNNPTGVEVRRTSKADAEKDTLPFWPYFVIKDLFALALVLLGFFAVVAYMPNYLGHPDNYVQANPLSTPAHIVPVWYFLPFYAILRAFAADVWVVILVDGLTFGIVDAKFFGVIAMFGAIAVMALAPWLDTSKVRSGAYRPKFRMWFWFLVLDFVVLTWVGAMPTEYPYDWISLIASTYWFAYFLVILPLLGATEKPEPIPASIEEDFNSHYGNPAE
Chain of E295V mutant cyt bc1 (D5ANZ3 whole entry E295V, one chain of several): as above
Chain of purified R. capsulatus cyt b E295V mutant cyt bc1 (D5ANZ3 whole entry E295V, one chain of several): as above

In turn, `[Zn+2]` [Zn^2+] returned a n1 on E295V mutant cyt bc1 (setting [8]) of 1.97 ± 0.08. In addition, at E295V mutant cyt bc1 (setting [8]), the “n2, low affinity binding sites per cyt bc1” value amounted to 7.1 ± 0.3. The ΔH1 on E295V mutant cyt bc1 (setting [8]) is -9.9 ± 0.7 kcal/mol; at E295V mutant cyt bc1 (E295V, n1 = 1 fixed), -28 ± 4 kcal/mol; on wild-type cyt bc1 (high affinity site), -5.6 ± 0.2 kcal/mol. In addition, the ΔH2 on E295V mutant cyt bc1 (setting [8]) is -2.6 ± 0.3 kcal/mol; at E295V mutant cyt bc1 (E295V, n1 = 1 fixed), -0.9 ± 0.5 kcal/mol; at wild-type cyt bc1 (lower affinity sites), -1.4 ± 0.2 kcal/mol. For the same molecule, the “n2, number of low affinity sites” value on E295V mutant cyt bc1 (E295V, n1 = 1 fixed) turned out to be 9.1 ± 0.5. For the same molecule, the Kd on E295V mutant cyt bc1 (read-out: KD1 (high affinity site), E295V, two-site model with n1 = 1 fixed) was found to be 1000 ± 360 nM; at E295V mutant cyt bc1 (read-out: KD2 (low affinity sites), E295V, n1 = 1 fixed) it was 3500 ± 1600 nM; at E295V mutant cyt bc1 (read-out: KD2, E295V, blind fit, two-site model), 5810 ± 1220 nM; on wild-type cyt bc1 (read-out: KD1 (high affinity site), two-site model), 500 ± 70 nM; on wild-type cyt bc1 (read-out: KD2 (lower affinity sites), two-site model), 6800 ± 900 nM; on wild-type cyt bc1 (read-out: KD (high affinity site), two-site model), 500 nM. The Kd on wild-type cyt bc1 (read-out: KD (lower affinity sites), two-site model) is 6800 nM; on bovine cyt bc1 [4] (pH 7.0, first value of cell, ref [39]) it was 100 nM; at bovine cyt bc1 [4] (read-out: KD (second value), second value of cell, ref [39]) it was more than 2000 nM. Moreover, at E295V mutant cyt bc1 (unitary stoichiometry assumed), the “change of KD1 of high affinity site in E295V compared to wild type” value is recorded as “increase by a factor of two”. Also, at wild-type cyt bc1 (sites per protein complex), the “n1, stoichiometry of high affinity site” value is 1.13 ± 0.03. Also, the “n2, number of lower affinity binding sites” value at wild-type cyt bc1 (sites per protein complex) worked out at 3.7 ± 0.2. Also, the Ki in assay [1] (40 mM Tris-HCl buffer pH 7.5, single site fit, free Zn^2+) is 2600 nM; on chicken cyt bc1 it was 3000 nM; in assay [2] it was 900 nM; on bovine cyt bc1 [5] (pH 7.0, ref [39]), 100 nM. The molecule further showed a residual activity in [1] ([Zn^2+] > 0.2 mM) of 30%. The “effect on midpoint potentials of the b-type hemes” value in assay [3] (wild type, 200 μM Zn^2+, oxidative titration, pH 8.0) was “does not significantly affect”. Further, the “effect on oxidation rate” value in assay [3] (with Zn^2+ added, +500 mV vs SHE) is “remained unaffected”. Further, the “time to fully reduced samples after application of the reducing potential” value in assay [3] (with Zn^2+ added, −500 mV vs SHE, within 7 minutes without Zn^2+) was 10 min. Further, the “Complete inhibition (Zn^2+ concentration)” value with bovine cyt bc1 [5] (ref [39]) is “[Zn^2+] > 5 μM”.

With `CCCCCCCCCCc1c(C)c(O)c(OC)c(OC)c1O` [DBH2, Decylbenzohydroquinone], the Kcat in assay [6] was 85.2 ± 13.1 s⁻¹; in assay [7] (E295V) it was 34.3 ± 4.5 s⁻¹. Further, the Vmax is 42.4 µmol/min/mg and 42.4 ± 0.8 µmol/min/mg in assay [6]; 10.6 ± 0.4 µmol/min/mg in assay [7] (E295V). Besides, the Km in [6] (purified enzyme) came to 4.9 ± 0.2 µM; in [7] (E295V, purified enzyme), 3.1 ± 0.4 µM. Besides, the “Vmax of E295V relative to wild type (fold lower)” value in assay [7] (steady-state) came out at 4 fold.
